Assays:
[1] = system: Phenylethanolamine N-methyltransferase (rabbit); test: Ability to inhibit rabbit adrenal phenylethanolamine N-methyl-transferase norepinephrine to epinephrine (E13), in vitro, at 10 e-6 M; conditions: Oryctolagus cuniculus
Mus musculus [2] = test: Minimum active dose that causes decrease in endogenous epinephrine/norepinephrine ratio, when administered perorally in mice; assay type: functional
Method in brief: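 Mice given compound orally, b.i.d., as chronic dosing, then adrenal gland E and NE content measured to give the E/NE ratio. Minimum active dose is the lowest dose giving p < 0.05 vs control by Student's t test.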

Rattus norvegicus = test: Ability to inhibit [3H]epinephrine biosynthesis was determined in the adrenal medulla of rats by administering 3 mg/kg of compound orally.; assay type: functional; conditions: po
Mus musculus [3] = test: Maximum inactive dose that causes decrease in endogenous adrenal epinephrine/norepinephrine ratio, when administered perorally in mice
[4] = system: Phenylethanolamine N-methyltransferase (rabbit); test: Ability to inhibit rabbit adrenal PNMT norepinephrine to epinephrine (E13), in vitro, at 10 e-6 M; conditions: Oryctolagus cuniculus
[5] = system: Phenylethanolamine N-methyltransferase (rabbit); test: Ability to inhibit rabbit adrenal PNMT norepinephrine to epinephrine (E13), in vitro, at 10 e-4 M compound concentration.; conditions: Oryctolagus cuniculus
Mus musculus [6] = test: Minimum active dose that causes decrease in endogenous adrenal epinephrine/norepinephrine ratio, when administered perorally in mice; assay type: functional
Method in brief: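 Mice dosed orally b.i.d. (chronic administration), then adrenal E and NE content measured and the decrease in E/NE ratio determined. Minimum active dose is the lowest dose significant at p < 0.05 versus control by Student's t test.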

Compound	inhibition [1] [%]	inhibition [4] [%]	inhibition [5] [%]	other results
c1nc2ccc3c(c2s1)CNCC3	24	–	–	–
Cl.Clc1ccc2c(c1Cl)CNCC2	–	–	–	MAD (Mus musculus [2]): 5 mg/kg; inhibition in vivo at 3 mg/kg (Rattus norvegicus): 50%; MID (Mus musculus [3]): 2.5 mg/kg
c1cc2[nH]nnc2c2c1CCNC2	20	–	–	–
Nc1nc2ccc3c(c2s1)CNCC3	–	15	41	–
c1nc2c3c(ccc2[nH]1)CCNC3	0	–	–	–
Clc1cc2snnc2c2c1CCNC2	–	51	98	–
Oc1nc2c3c(ccc2s1)CCNC3	–	3	37	–
c1ccc2c3c(ccc2c1)CCNC3	14	–	–	–
Cl.c1cc2snnc2c2c1CCNC2	–	–	–	MAD (Mus musculus [6]): 12.5 mg/kg; inhibition in vivo at 3 mg/kg (Rattus norvegicus): 87%; MID (Mus musculus [3]): 6.25 mg/kg
Oc1nc2c3c(ccc2[nH]1)CCNC3	–	1	4	–
c1cc2nnsc2c2c1CCNC2	91	–	–	–

Reference: ChEMBL document CHEMBL1124528, “Tetrahydrothiadiazoloisoquinolines: synthesis and inhibition of phenylethanolamine-N-methyltransferase” (J Med Chem, 1989)
